ChEMBL document CHEMBL3580549, “Lignan Glycosides from the Twigs of Chaenomeles sinensis and Their Biological Activities” (J Nat Prod, 2015)

Experiments:
[1] = Antiinflammatory activity against LPS-stimulated mouse BV2 cells assessed as inhibition of nitric oxide production preincubated for 30 mins followed by LPS stimulation measured after 24 hrs by Griess assay; format: functional, cell-based; conditions: BV-2
In short: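 Murine BV2 microglial cells were activated with lipopolysaccharide. NO released into the culture medium was measured, and IC50 was derived from the inhibition of NO production. L-NMMA was the positive control.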

[2] = Cytotoxicity against mouse BV2 cells assessed as cell viability at 20 uM by MTT assay relative to control; format: cell-based, BV-2; conditions: read-out: Activity
C6 = experiment: Neuroprotective activity in rat C6 cells assessed as stimulation of NGF release at 20 uM after 24 hrs by ELISA relative to control; format: functional
In short: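 C6 rat glioma cells were treated with each compound at 20 μM, and NGF secreted into the medium was measured. Stimulation is given as percent of control, and 6-shogaol was the positive control.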

A549 = experiment: Cytotoxicity against human A549 cells by SRB assay; format: functional, cell-based
SK-OV-3 = experiment: Cytotoxicity against human SKOV3 cells by SRB assay; format: functional, cell-based
SK-MEL-2 = experiment: Cytotoxicity against human SK-MEL-2 cells by SRB assay; format: functional, cell-based
HCT-15 = experiment: Cytotoxicity against human HCT15 cells by SRB assay; format: functional, cell-based

SMILES | IC50 [1] [µM] | viability at 20 µM [2] [%] | Activity (C6) [%] | IC50 (A549) [µM] | IC50 (SK-OV-3) [µM] | IC50 (SK-MEL-2) [µM] | IC50 (HCT-15) [µM]
CNC(=N)NCCC[C@H](N)C(=O)O [TILARGININE] | 24.8 | 106 | – | – | – | – | –
COc1cc(C[C@H](CO)[C@@H](CO[C@@H]2O[C@@H](C)[C@H](O)[C@@H](O)[C@H]2O)Cc2cc(OC)c(O)c(OC)c2)cc(OC)c1O | 21.3 | 104 | 167.61 | > 10 | > 10 | > 10 | > 10
CCCCC/C=C/C(=O)CCc1ccc(O)c(OC)c1 [SHOGAOL] | – | – | 141.75 | – | – | – | –
COc1cc([C@H]2Oc3c(OC)cc(CCCO)cc3[C@@H]2CO[C@@H]2O[C@@H](C)[C@H](O)[C@@H](O)[C@H]2O)ccc1O | – | 97.4 | 102.88 | > 10 | > 10 | > 10 | > 10
COc1cc([C@@H]2Oc3c(OC)cc(CCCO)cc3[C@H]2CO[C@@H]2O[C@@H](C)[C@H](O)[C@@H](O)[C@H]2O)cc(OC)c1O | – | 104 | 106.85 | > 10 | > 10 | > 10 | > 10
COc1cc([C@H]2Oc3c(OC)cc(CCCO)cc3[C@@H]2CO[C@@H]2O[C@@H](C)[C@H](O)[C@@H](O)[C@H]2O)cc(OC)c1O | – | 98.2 | 151.74 | > 10 | > 10 | > 10 | > 10
COc1cc([C@H]2Oc3c(OC)cc(CCCO)cc3[C@@H]2CO[C@@H]2O[C@H](CO)[C@@H](O)[C@H](O)[C@H]2O)ccc1O | – | 97.2 | 140.04 | > 10 | > 10 | > 10 | > 10
COc1cc([C@H]2c3c(cc(OC)c(O)c3OC)C[C@@H](CO)[C@@H]2CO[C@@H]2O[C@H](CO)[C@@H](O)[C@H](O)[C@H]2O)cc(OC)c1O | 37.7 | 99.7 | – | > 10 | > 10 | > 10 | > 10
COc1cc([C@H]2c3c(cc(OC)c(O)c3OC)C[C@@H](CO)[C@@H]2CO[C@@H]2O[C@@H](C)[C@H](O)[C@@H](O)[C@H]2O)cc(OC)c1O | 31.9 | 99.1 | – | > 10 | > 10 | > 10 | > 10

Second part, led by results:

IC50 [1] [µM] | SMILES | viability at 20 µM [2] [%] | Activity (C6) [%] | IC50 (A549) [µM] | IC50 (SK-OV-3) [µM] | IC50 (SK-MEL-2) [µM] | IC50 (HCT-15) [µM]
180 | COc1cc(C[C@@H]2CO[C@@H](c3ccc(O)c(OC)c3)[C@@H]2CO[C@@H]2O[C@@H](C)[C@H](O)[C@@H](O)[C@H]2O)ccc1O | 102 | 144.31 | > 10 | > 10 | > 10 | > 10
40.2 | COc1cc([C@H]2c3cc(O)c(OC)cc3C[C@@H](CO)[C@@H]2CO[C@@H]2O[C@@H](C)[C@H](O)[C@@H](O)[C@H]2O)ccc1O [AVICULIN] | 96.1 | 123.06 | > 10 | > 10 | > 10 | > 10
199 | COc1cc(C[C@@H]2CO[C@@H](c3cc(OC)c(O)c(OC)c3)[C@@H]2CO[C@@H]2O[C@@H](C)[C@H](O)[C@@H](O)[C@H]2O)cc(OC)c1O | 97.1 | – | > 10 | > 10 | > 10 | > 10
29.8 | COc1cc(C[C@H]2CO[C@@H](c3cc(OC)c(O)c(OC)c3)[C@H]2CO[C@@H]2O[C@@H](C)[C@H](O)[C@@H](O)[C@H]2O)cc(OC)c1O | 113 | 124.67 | > 10 | > 10 | > 10 | > 10
